# In ChEMBL document CHEMBL4813987, “Membrane active 7-thiazoxime quinolones as novel DNA binding agents to decrease the genes expression and exert potent anti-methicillin-resistant Staphylococcus aureus activity” (Eur J Med Chem, 2021):
# Active and inactive are the calls of the source. The calls are words filed in the database; no cut-off is given here.
# Tests used:
# Staphylococcus aureus [1] = assay: Antibacterial activity against methicillin-resistant Staphylococcus aureus assessed as reduction in microbial growth by two fold microdilution method; format: functional
# Summary of the method: (§1)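 MIC determined by the standard two-fold broth micro-dilution assay, with norfloxacin and ciprofloxacin as reference agents.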
# Staphylococcus aureus [2] = assay: Antibacterial activity against Staphylococcus aureus assessed as reduction in microbial growth by two fold microdilution method; format: functional; summary of the method: as §1
# Staphylococcus aureus [3] = assay: Antibacterial activity against Staphylococcus aureus ATCC 25923 assessed as reduction in microbial growth by two fold microdilution method; format: functional
# Staphylococcus aureus [4] = assay: Antibacterial activity against Staphylococcus aureus ATCC 29213 assessed as reduction in microbial growth by two fold microdilution method; format: functional
# Enterococcus faecalis = assay: Antibacterial activity against Enterococcus faecalis assessed as reduction in microbial growth by two fold microdilution method; format: functional
# Klebsiella pneumoniae [5] = assay: Antibacterial activity against Klebsiella pneumonia assessed as reduction in microbial growth by two fold microdilution method; format: functional
# Acinetobacter baumannii = assay: Antibacterial activity against Acinetobacter baumannii assessed as reduction in microbial growth by two fold microdilution method; format: functional
# Escherichia coli [6] = assay: Antibacterial activity against Escherichia coli assessed as reduction in microbial growth by two fold microdilution method; format: functional
# Escherichia coli [7] = assay: Antibacterial activity against Escherichia coli ATCC 25922 assessed as reduction in microbial growth by two fold microdilution method; format: functional
# Pseudomonas aeruginosa [8] = assay: Antibacterial activity against Pseudomonas aeruginosa assessed as reduction in microbial growth by two fold microdilution method; format: functional
# Pseudomonas aeruginosa [9] = assay: Antibacterial activity against Pseudomonas aeruginosa ATCC 27853 assessed as reduction in microbial growth by two fold microdilution method; format: functional
# Staphylococcus aureus [10] = assay: Bactericidal activity against methicillin-resistant Staphylococcus aureus assessed as increase in sterilization rate at 2 ug/ml measured at 6 hrs by time kill assay; format: functional, organism-based; conditions: dose 2.0 µg/ml
# Summary of the method: (§2)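 Time-kill kinetics: MRSA exposed to the compound at several concentrations, with ciprofloxacin as positive control. Sterilization rate followed over time up to 6 h.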
# Staphylococcus aureus [11] = assay: Bactericidal activity against methicillin-resistant Staphylococcus aureus assessed as increase in sterilization rate at 4 ug/ml measured at 4 hrs by time kill assay; format: functional, organism-based; conditions: dose 4.0 µg/ml; summary of the method: as §2
# Klebsiella pneumoniae [12] = assay: Synergistic antibacterial activity against Klebsiella pneumonia assessed as fractional inhibitory concentration index in presence of ciprofloxacin; format: functional
# Escherichia coli [13] = assay: Synergistic antibacterial activity against Escherichia coli assessed as fractional inhibitory concentration index in presence of ciprofloxacin; format: functional
# Staphylococcus aureus [14] = assay: Synergistic antibacterial activity against methicillin-resistant Staphylococcus aureus assessed as fractional inhibitory concentration index in presence of ciprofloxacin; format: functional
# Summary of the method: (§3)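 MIC of the test compound and of ciprofloxacin determined alone and in combination against each strain. FIC index = (MIC of A combined / MIC of A alone) + (MIC of B combined / MIC of B alone). FIC index ≤0.5 scored synergy, >0.5–2 additivity, >2 antagonism.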
# Staphylococcus aureus [15] = assay: Additive antibacterial activity against Staphylococcus aureus ATCC 25923 assessed as fractional inhibitory concentration index in presence of ciprofloxacin; format: functional
# Cell membrane [16] = assay: Induction of membrane depolarization in methicillin-resistant Staphylococcus aureus at MIC by DiSC35 dye-based fluorescence assay; conditions: TDE = time-dependent effect
# Summary of the method: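 Cytoplasmic membrane potential of MRSA probed with the fluorescent dye diSC35. Cells treated at MIC, and fluorescence intensity recorded over time against untreated cells.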
# Cell membrane [17] = assay: Induction of inner membrane permeabilization in methicillin-resistant Staphylococcus aureus by propidium iodide staining based fluorescence microscopic analysis
# Summary of the method: (§4)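 MRSA treated at 1–4 × MIC and stained with propidium iodide and calcein-AM. Fluorescence intensity measured on a spectrofluorimeter. Dual-stain cells imaged by fluorescence microscopy, scoring red (PI) and green (calcein) cells.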
# Cell membrane [18] = assay: Induction of inner membrane disruption in methicillin-resistant Staphylococcus aureus assessed as increase in red fluorescence intensity at 4 times MIC measured by calcein-AM dye based fluorescence analysis; summary of the method: as §4
# Cell membrane [19] = assay: Induction of inner membrane disruption in methicillin-resistant Staphylococcus aureus assessed as decrease in green fluorescence intensity at 4 times MIC measured by calcein-AM dye based fluorescence analysis; summary of the method: as §4
# DNA [20] = assay: Binding affinity to methicillin-resistant Staphylococcus aureus DNA assessed as maximum absorbance peak at 260 nm by UV spectroscopy; format: nucleic-acid assay
# Summary of the method: (§5)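 Genomic DNA isolated from MRSA titrated with the compound. UV absorption spectra recorded in 1.0 cm quartz cells, and the binding constant derived from an equation and plot of the spectral data.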
# [21] = target: T1, DNA gyrase (Staphylococcus aureus) (UniProt P0A0K8+P20831); assay: Binding affinity to DNA gyrase in methicillin-resistant Staphylococcus aureus assessed as decrease in gyrB gene expression after 3 hrs by RT-PCR method
# [22] = target: T1, DNA gyrase (Staphylococcus aureus); assay: Binding affinity to DNA gyrase in methicillin-resistant Staphylococcus aureus assessed as decrease in femB gene expression after 3 hrs by RT-PCR method
# [23] = target: T1, DNA gyrase (Staphylococcus aureus); assay: Binding affinity to DNA gyrase in methicillin-resistant Staphylococcus aureus assessed as decrease in mecA gene expression after 3 hrs by RT-PCR method
# [24] = Hemolytic activity in human RBC incubated for 4 hrs by microscopic analysis relative to control; format: ADME, cell-based, Erythrocyte; conditions: red blood cells (erythrocytes), read-out: Activity
# Summary of the method: (§6)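 Processed red blood cells incubated with various compound concentrations (multiples of MIC) for 4 h at 37 °C in PBS; 1% Triton X-100 as positive control, PBS blank, saline control; hemolysis rate determined and cell integrity inspected by microscopy.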
# HEK-293T = assay: Cytotoxicity against human HEK293T cells assessed as increase in cell survival incubated for 24 hrs by MTT assay relative to control; format: cell-based
# Summary of the method: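 LO2 hepatocytes and 293T cells exposed to compound for 24 h; viability by colorimetric MTT proliferation assay, expressed as survival rate versus untreated cells.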
# Staphylococcus aureus [25] = assay: Antibacterial activity against methicillin-resistant Staphylococcus aureus assessed as reduction in bacterial growth at 20 to 140 ug/ml measured after 16 passages; format: functional, organism-based; conditions: dose 20-140 µg/ml
# Staphylococcus aureus [26] = assay: Antibacterial activity against methicillin-resistant Staphylococcus aureus assessed as reduction in bacterial growth at 20 to 140 ug/ml measured after 16 passages in presence of ciprofloxacin; format: functional, organism-based; conditions: dose 20-140 µg/ml
# Klebsiella pneumoniae [27] = assay: Antibacterial activity against Klebsiella pneumonia in presence of ciprofloxacin (reference value: 0.25 ug/ml); format: functional
# Escherichia coli [28] = assay: Antibacterial activity against Escherichia coli in presence of ciprofloxacin (reference value: 0.25 ug/ml); format: functional
# Staphylococcus aureus [29] = assay: Antibacterial activity against methicillin-resistant Staphylococcus aureus in presence of ciprofloxacin (reference value: 0.25 ug/ml); format: functional; summary of the method: as §3
# Staphylococcus aureus [30] = assay: Antibacterial activity against Staphylococcus aureus ATCC 25923 in presence of ciprofloxacin (reference value: 0.25 ug/ml); format: functional; summary of the method: as §3
# DNA [31] = assay: Binding affinity to methicillin-resistant Staphylococcus aureus DNA assessed as conformational changes in DNA duplex by UV spectroscopy; format: nucleic-acid assay; summary of the method: as §5
# DNA [32] = assay: Binding affinity to methicillin-resistant Staphylococcus aureus DNA assessed as compound-DNA complex formation by UV spectroscopy; format: nucleic-acid assay; summary of the method: as §5
# DNA [33] = assay: Competitive binding affinity to methicillin-resistant Staphylococcus aureus DNA assessed as DNA intercalation by AO staining based assay; format: nucleic-acid assay
# Summary of the method: (§7)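 Competitive displacement on MRSA DNA, recorded by fluorescence in 1.0 cm quartz cells. For the AO–DNA complex, emission at 537 nm followed with increasing compound concentration. For the DAPI–DNA complex, DAPI fluorescence followed with increasing compound concentration.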
# DNA [34] = assay: Competitive binding affinity to methicillin-resistant Staphylococcus aureus DNA assessed as DNA intercalation by DAPI staining based assay; format: nucleic-acid assay; summary of the method: as §7
# [35] = Hemolytic activity in human RBC at 64 times MIC incubated for 4 hrs by microscopic analysis relative to control; format: ADME, cell-based, Erythrocyte; conditions: red blood cells (erythrocytes), read-out: Activity; summary of the method: as §6
# Erythrocyte = assay: Hemolytic activity in human RBC at 16 times MIC incubated for 4 hrs by microscopic analysis; format: ADME, cell-based; summary of the method: as §6
# Cell membrane [36] = assay: Induction of inner membrane permeabilization in methicillin-resistant Staphylococcus aureus assessed as decrease in fluorescence intensity at 4 times MIC measured by calcein-AM dye based fluorescence analysis
# T1 sequence (P0A0K8 2-644 limits assumed): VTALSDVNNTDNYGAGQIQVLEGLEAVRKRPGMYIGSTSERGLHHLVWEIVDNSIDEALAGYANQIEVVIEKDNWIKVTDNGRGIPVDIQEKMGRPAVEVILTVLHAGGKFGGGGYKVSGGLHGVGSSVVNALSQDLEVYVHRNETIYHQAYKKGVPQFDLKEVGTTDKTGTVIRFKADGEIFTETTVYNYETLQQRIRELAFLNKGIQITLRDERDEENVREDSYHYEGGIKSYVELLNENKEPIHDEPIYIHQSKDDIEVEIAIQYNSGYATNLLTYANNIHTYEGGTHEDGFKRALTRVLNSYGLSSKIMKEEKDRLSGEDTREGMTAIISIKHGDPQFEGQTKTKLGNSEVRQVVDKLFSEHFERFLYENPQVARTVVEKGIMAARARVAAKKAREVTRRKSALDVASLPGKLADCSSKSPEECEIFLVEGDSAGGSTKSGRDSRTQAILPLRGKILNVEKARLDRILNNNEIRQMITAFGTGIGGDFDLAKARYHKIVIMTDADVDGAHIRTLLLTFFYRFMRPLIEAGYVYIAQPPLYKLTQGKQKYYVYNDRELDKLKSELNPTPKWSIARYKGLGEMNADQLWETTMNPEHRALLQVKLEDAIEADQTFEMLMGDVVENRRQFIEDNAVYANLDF
# T1 sequence (P20831 whole entry partner): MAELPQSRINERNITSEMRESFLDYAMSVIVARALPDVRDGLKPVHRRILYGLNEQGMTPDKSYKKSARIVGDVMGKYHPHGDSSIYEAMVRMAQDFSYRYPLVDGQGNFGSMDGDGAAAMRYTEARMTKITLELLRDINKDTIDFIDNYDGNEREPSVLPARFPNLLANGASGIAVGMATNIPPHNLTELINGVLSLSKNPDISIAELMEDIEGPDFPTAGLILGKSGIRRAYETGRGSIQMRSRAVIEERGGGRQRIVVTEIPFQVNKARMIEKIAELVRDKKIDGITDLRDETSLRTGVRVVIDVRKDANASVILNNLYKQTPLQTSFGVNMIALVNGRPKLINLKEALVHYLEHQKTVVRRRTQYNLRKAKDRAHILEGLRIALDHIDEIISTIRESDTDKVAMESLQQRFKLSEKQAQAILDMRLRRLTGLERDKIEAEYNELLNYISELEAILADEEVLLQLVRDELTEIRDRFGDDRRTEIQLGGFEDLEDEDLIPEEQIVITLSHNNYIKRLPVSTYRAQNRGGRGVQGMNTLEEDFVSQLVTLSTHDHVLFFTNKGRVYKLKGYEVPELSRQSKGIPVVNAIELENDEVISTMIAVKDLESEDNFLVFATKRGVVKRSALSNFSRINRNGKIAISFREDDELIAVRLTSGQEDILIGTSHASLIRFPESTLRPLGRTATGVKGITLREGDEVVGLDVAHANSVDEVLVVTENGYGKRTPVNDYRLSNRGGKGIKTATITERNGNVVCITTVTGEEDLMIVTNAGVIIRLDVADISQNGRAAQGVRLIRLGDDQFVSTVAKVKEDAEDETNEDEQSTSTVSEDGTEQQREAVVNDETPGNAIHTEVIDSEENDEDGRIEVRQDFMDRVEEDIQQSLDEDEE
smiles,measurement,setting,value
COC(=O)CO/N=C(\CN1CCN(c2cc3c(cc2F)c(=O)c(C(=O)O)cn3C2CC2)CC1)c1nccs1,MIC,Staphylococcus aureus [1],0.25 µg/mL
same,MIC,Staphylococcus aureus [2],0.25 µg/mL
same,MIC,Staphylococcus aureus [3],0.25 µg/mL
same,MIC,Staphylococcus aureus [4],0.25 µg/mL
same,MIC,Enterococcus faecalis,0.25 µg/mL
same,MIC,Klebsiella pneumoniae [5],0.25 µg/mL
same,MIC,Acinetobacter baumannii,0.25 µg/mL
same,MIC,Escherichia coli [6],1 µg/mL
same,MIC,Escherichia coli [7],0.25 µg/mL
same,MIC,Pseudomonas aeruginosa [8],0.25 µg/mL
same,MIC,Pseudomonas aeruginosa [9],0.25 µg/mL
same,Activity,Staphylococcus aureus [10],Active
same,Activity,Staphylococcus aureus [11],Active
same,FIC,Klebsiella pneumoniae [12],0.3125
same,FIC,Escherichia coli [13],0.3125
same,FIC,Staphylococcus aureus [14],0.5
same,FIC,Staphylococcus aureus [15],1.5
same,Activity,Cell membrane [16],Tde
same,Activity,Cell membrane [17],Dose-Dependent Effect
same,Activity,Cell membrane [18],Active
same,Activity,Cell membrane [19],Active
same,Activity,DNA [20],Active
same,Activity,[21],Active
same,Activity,[22],Active
same,Activity,[23],inactive
same,hemolysis at 4 h,[24],< 3%
same,Activity,HEK-293T,> 90%
same,Activity,Staphylococcus aureus [25],Active
same,Activity,Staphylococcus aureus [26],inactive
same,MIC,Klebsiella pneumoniae [27],0.0625 µg/mL
same,MIC,Escherichia coli [28],0.0625 µg/mL
same,MIC,Staphylococcus aureus [29],0.125 µg/mL
same,MIC,Staphylococcus aureus [30],0.25 µg/mL
same,Activity,DNA [31],Active
same,Activity,DNA [32],Active
same,Activity,DNA [33],Active
same,Activity,DNA [34],Active
same,"hemolysis at 4 h, 64 times MIC",[35],< 5%
same,Activity,Erythrocyte,Non-Toxic
same,Activity,Cell membrane [36],Active
